MDM2 E3 inh – MDM2-luciferase reporter signal enhancers, primary screen, MDM2 E3 ligase inhibitor project, cell-based, luminescence, 1536-well | signal enhancement, % at 5 µM | E3 ubiquitin-protein ligase Mdm2 (Homo sapiens), Q00987 | cell-based MDM2 ubiquitination luciferase reporter, 2 h; 0 = plate control, 100 = twice control, blank-subtracted | actives 0.11% (n = 210,000) | AID 1230, 2008;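 active = signal enhancement of 30% or more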;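 also: luminescence tracks abundance of the self-degrading MDM2-luciferase fusion protein; higher signal means inhibition of MDM2 E3 ligase activity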
Target sequence (Q00987 whole entry, looked up, the tested form may be a part): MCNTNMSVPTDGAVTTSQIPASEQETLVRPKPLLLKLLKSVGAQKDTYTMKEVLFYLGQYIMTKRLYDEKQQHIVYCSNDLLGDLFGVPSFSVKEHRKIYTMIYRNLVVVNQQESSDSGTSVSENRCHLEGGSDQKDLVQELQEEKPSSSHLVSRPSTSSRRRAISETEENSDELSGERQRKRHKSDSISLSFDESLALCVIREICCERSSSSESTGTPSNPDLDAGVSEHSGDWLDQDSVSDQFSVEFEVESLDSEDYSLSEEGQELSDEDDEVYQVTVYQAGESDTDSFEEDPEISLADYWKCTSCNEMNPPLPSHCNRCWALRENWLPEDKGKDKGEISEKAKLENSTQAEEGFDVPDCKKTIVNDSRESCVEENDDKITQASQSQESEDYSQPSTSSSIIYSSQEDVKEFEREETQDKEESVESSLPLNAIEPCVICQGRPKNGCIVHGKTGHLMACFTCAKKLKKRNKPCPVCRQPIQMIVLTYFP
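Test system: mammalian cells stably expressing self-ubiquitinating, self-degrading MDM2 E3–luciferase fusion; Amount: 2000 cells in each well; Medium: DMEM; Schedule: 4 h settle plus 2 h compound, 37 °C; Technique: SteadyLite luciferase luminescence after 15 min room-temperature reagent incubation; Benchmarks: plate control and blank wells.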
TNF necrop inh – inhibitors of TNF-alpha triggered necroptosis, primary screen, cell-based, Jurkat FADD-/-, single concentration | Jurkat FADD-/- TNF necroptosis rescue, ATP luminescence, 24 h; 0 = TNF only, 100 = no-TNF cells | activation (protection from cell death), % at 10 µM | actives 0.068% (n = 220,000) | AID 463075, 2010;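 active = activation, meaning protection from cell death, of at least 50% relative to plate controls; inactive = activation below 50%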;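 also: necroptosis triggered by 40 ng/mL TNF-alpha added together with compound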
L929 necroptosis – inhibitors of zVAD-triggered necroptosis, primary screen, L929 cells. viability rescue, % at 10 µM. AID 1377, 2008. actives 0.38% (n = 220,000). L929 zVAD necroptosis rescue, ATP luminescence, 24 h; with zVAD 60 µM;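 active = activation, scaled between plate controls, above about 75%, limit read from the data; inactive = activation under that limit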
Rad51 HR inh – human RAD51 strand exchange inhibitors, primary screen, biochemical, fluorescence; AID 1385, 2008; actives 0.085% (n = 200,000); hRad51 DNA strand exchange, fluorescence dequenching; inhibition, % at 10 µM;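 active = inhibition above 40% at the single screening dose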
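material = hRad51 filaments on single-stranded DNA | timing = filaments 15 min 37 °C, then compound 30 min | signal = FRET fluorescence dequenching, excitation 485 nm, emission 520 nm | benchmarks = control wells and blank wells on each plate | evaluation = percent inhibition relative to plate controls and blanks | compound = 10 µM final, single point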
Pf gamet viab – late stage P. falciparum gametocyte viability inhibitors, primary screen, ATP luminescence, HTS; P. falciparum stage V gametocytes, 24 h; inhibition, % at 10.9 µM; actives 0.065% (n = 150,000); AID 743093, 2013;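 active = inhibition above the mean plus 3 SD of compounds within the control limits, set per campaign, cut at about 38% in these data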
zVAD death conf – inhibitors of zVAD-triggered necroptosis in L929, confirmation, L929 cells, duplicate runs | shares compounds with L929 necroptosis | L929 zVAD-induced necroptosis rescue, ATP luminescence, 24 h | activation (protection from necroptosis), % at 10 µM | actives 16% (n = 760) | AID 463117, 2010;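 active = mean protection from necroptosis of at least 50% over duplicate tests; inactive = mean protection below 50%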
Each line names hits and unclear results; the compound was inactive in the other large screens (follow-up assays come after a bar, where shown). Compounds with a hit are over-represented: about 0.58% of the library has one in this group of screens.

CC1(C)Nc2ccccc2C(=O)N1c1ccc(Br)cc1	none (no result: MDM2 E3 inh, TNF necrop inh, L929 necroptosis, Rad51 HR inh)
CCOc1ccc(OCc2cccc(C(=O)N/N=C/c3cccnc3)c2)cc1	none (no result: Pf gamet viab)
Cc1noc(C)c1COc1ccc(C(=O)Nc2ccccc2)cc1	none
COc1ccc(/C=N/Nc2ccccn2)c(OC)c1OC	L929 necroptosis 83 | zVAD death conf inactive
CC1CC(C)CN(C(=O)CSc2nnc(-c3ccc(F)cc3)o2)C1 (stereo not given)	L929 necroptosis 89.1 (no result: Pf gamet viab) | zVAD death conf inactive
CCCOc1ccc(/C=N/Nc2ccccn2)cc1OC	none
Cc1ccnc(NC(=O)Nc2ccc(Br)cc2Cl)c1	L929 necroptosis 83.1 | zVAD death conf inactive
CC1(C)CC(=O)C=C(NNC(=O)c2ccccc2O)C1	Rad51 HR inh 96 (no result: Pf gamet viab)
O=C(CSc1nnnn1-c1ccccc1)N1N=CCC1c1ccccc1 (stereo not given)	TNF necrop inh 96.8 (no result: Pf gamet viab)
COC(=O)c1ccc(/C=N/Nc2nc(C)c(C)s2)cc1	L929 necroptosis 80 | zVAD death conf inactive
Cc1ccc(Nc2nc(OC(C(F)(F)F)C(F)(F)F)nc(N3CCOCC3)n2)cc1	L929 necroptosis 88.2 | zVAD death conf inactive
O=C(Nc1cnccn1)Nc1ccc(Cl)cc1Cl	L929 necroptosis 80.1 | zVAD death conf inactive
COc1ccc(NC(=O)Nc2cnccn2)cc1	none (no result: Rad51 HR inh)
COc1ccccc1N1CCN(C(=O)c2ccc3ncsc3c2)CC1	none (no result: MDM2 E3 inh, TNF necrop inh, L929 necroptosis, Rad51 HR inh)
Cc1ccc(CSc2nnc(-c3ccco3)o2)cc1	none (no result: Rad51 HR inh)
N#CC(C#N)=C1C=CC=CN1/C(=C\c1ccco1)C(=O)c1ccc(Cl)cc1	none
Cc1cc(C)cc(-c2nnc(SCC(=O)N3CCN(C(=O)c4ccco4)CC3)o2)c1	L929 necroptosis 85.5 (no result: Pf gamet viab) | zVAD death conf inactive
Nc1ncnc2oc(-c3ccco3)c(-c3ccco3)c12	L929 necroptosis 79 (no result: Pf gamet viab) | zVAD death conf inactive
CCN1/C(=C\C(=S)Nc2ccccc2)Sc2ccccc21	none
CCCn1ncc(CN2CCC(N3CCC(C(=O)N4CCOCC4)CC3)CC2)c1C	none
COc1cc(/C=N/NC(=O)c2sc3nc(C)cc(C)c3c2N)ccc1O	none
Cc1cccc(C)c1OCC(=O)N(Cc1ccc(N(C)C)cc1)C1CCS(=O)(=O)C1 (stereo not given)	none
CC(=O)/C=C(\C)Nc1ccccc1O	L929 necroptosis 81.2 (no result: Pf gamet viab) | zVAD death conf inactive
CC(C)(C)OC(=O)C[C@@H]1C/C=C\C[C@H](CC(=O)N(CCO)Cc2ccccc2)C(=O)N[C@H](C(C)(C)C)COC1=O	none (no result: MDM2 E3 inh, TNF necrop inh, L929 necroptosis, Rad51 HR inh)
CCOc1cc(/C=N/NC(N)=O)cc(Br)c1OCC(=O)Nc1cccc2ccccc12	Rad51 HR inh 122.5
COc1ccc(NC(=O)C(CC(=O)O)Cc2ccc(C)cc2)cc1 (stereo not given)	none (no result: Pf gamet viab)
COc1ccc2[nH]c(C)cc(=O)c2c1	none (no result: Pf gamet viab)
O=C(Nc1nccs1)c1cc2c(s1)-c1ccccc1OC2	L929 necroptosis 98.2 (no result: Rad51 HR inh, Pf gamet viab) | zVAD death conf inactive
O=c1[nH]cnc2c1N=C(c1cccc([N+](=O)[O-])c1)CC(c1ccccc1)N2 (stereo not given)	none
Cc1ccc(NC(=O)Nc2cnccn2)cc1Cl	L929 necroptosis 80.0 | zVAD death conf inactive
COc1ccc(S(=O)(=O)c2cnc3ccccc3n2)cc1	L929 necroptosis 76 (no result: Pf gamet viab) | zVAD death conf inactive
Cc1cc(C)nc(NS(=O)(=O)c2ccc(CC(C)C)cc2)c1	none
Cc1ccc(-c2noc(-c3ccno3)n2)cc1	none
C=CCn1c(SCc2ccc(C(=O)Nc3nccs3)cc2)nnc1-c1ccc(C)c(Cl)c1	L929 necroptosis 103 | zVAD death conf 60
COc1ccc(CN(CC2CCCO2)C(=O)c2cc3sccc3n2C)c(OC)c1 (stereo not given)	none
COc1cc(/C=N/NC(=O)c2sc(N)c(C#N)c2C)cc(Br)c1O	L929 necroptosis 99.4 (no result: Rad51 HR inh, Pf gamet viab) | zVAD death conf inactive
O=Cc1ccc2noc(-c3ccc(F)cc3)c2c1	L929 necroptosis 82 (no result: Pf gamet viab) | zVAD death conf inactive
CCN(CC)c1ccc(/C=C2/C(=O)c3ccc(C(=O)O)cc3C2=O)cc1	MDM2 E3 inh 63.3
O=[N+]([O-])c1ccccc1/C=C/CN1CCN(Cc2ccc3c(c2)OCO3)CC1	none (no result: MDM2 E3 inh, TNF necrop inh, L929 necroptosis, Rad51 HR inh)
Cc1ccccc1N=Nc1c(O)n(C)c2ccccc12	none (no result: MDM2 E3 inh, TNF necrop inh, L929 necroptosis, Rad51 HR inh)
Cc1ccc(SCC(=O)N2N=CCC2c2ccccc2)cc1 (stereo not given)	TNF necrop inh 67.6
CC1CN(S(=O)(=O)c2ccc(C(=O)Nc3nccs3)cc2)CC(C)O1 (stereo not given)	L929 necroptosis 84 | zVAD death conf inactive
C=CCOC(=O)C1C(=O)CC(C)(O)C(C(=O)OCC=C)C1c1ccc(N(C)C)cc1 (stereo not given)	none
Cc1ccc(NC(=O)CCC2CC(C)(C)OC2=O)cc1 (stereo not given)	MDM2 E3 inh 31.2
COc1ccc2ccccc2c1/C=N/NC(=O)c1sc(N)c(C#N)c1C	none (no result: Rad51 HR inh)
Cc1sc(NC(=O)c2cccs2)nc1-c1ccccc1	none
O=C(c1ccccc1Sc1ccc([N+](=O)[O-])cc1Cl)N1CCOCC1	Rad51 HR inh 44.9 (no result: Pf gamet viab)
COc1ccccc1NC(=O)c1ccc(-c2nn(C)c(=O)c3ccccc23)cc1	L929 necroptosis 78 | zVAD death conf inactive
COC(=O)c1ccccc1NC(=O)Nc1cc(C)ccn1	none
Cc1cc(Sc2nc(NC(C)C)nc(NC(C)C)n2)nc(Cl)n1	none
O=C(Nc1nnc(-c2ccncc2)s1)Nc1ccccc1F	L929 necroptosis 78 | zVAD death conf inactive
C=CCOc1ccc(/C=N/Nc2ccccn2)cc1OC	L929 necroptosis 85 (no result: Pf gamet viab) | zVAD death conf inactive
CC1(C)CC(=O)C=C(Nc2cc(-c3ccccc3)[nH]n2)C1	L929 necroptosis 90.8 | zVAD death conf inactive
Cc1ccc(CC(=O)N2CCN(C(=O)c3ccco3)CC2)cc1	none
COC(=O)c1c(-c2ccccc2Cl)noc1/C=C/N(C)C	MDM2 E3 inh 42.5
NC(=S)Nc1nccc(-c2cccs2)n1	Rad51 HR inh 40.7
COc1cc(-c2noc(C)c2C(=O)NCCc2cccs2)cc(OC)c1OC	none (no result: MDM2 E3 inh, TNF necrop inh, L929 necroptosis, Rad51 HR inh)
CCN1CCN(CC(=O)Nc2nc3ccc(OC)cc3s2)CC1	L929 necroptosis 83.7 (no result: Rad51 HR inh, Pf gamet viab) | zVAD death conf inactive
O=C(O)CCC(=O)Nc1nc2nccc(-c3ccccc3)n2n1	none
C=CCSc1nc2ccccc2n1C(=O)/C=C/c1cc(OC)c(OC)c(OC)c1	MDM2 E3 inh 53.6 (no result: Rad51 HR inh, Pf gamet viab)
CCCNC(=O)CS(=O)(=O)c1ccccc1	none (no result: MDM2 E3 inh, TNF necrop inh, L929 necroptosis, Rad51 HR inh)
